Test results from ChEMBL document CHEMBL1828621, “Single step synthesis of new fused pyrimidine derivatives and their evaluation as potent Aurora-A kinase inhibitors” (Eur J Med Chem, 2011).
Values after ≈ are worked out from the molar mass of the structure shown.

What was measured:
HCT-116 [1] = experiment: Cytotoxicity against human HCT116 cells after 48 hrs by sulforhodamine B method; assay type: functional, cell-based; conditions: HCT-116, 48 h
Method in brief: (§1)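 HCT116 colon tumour cells grown in RPMI 1640 with 5% FBS and 2 mM L-glutamine. Seeded at 10,000 cells/well and held 24 h at 37 °C, 5% CO₂ before dosing. Drugs kept as DMSO stocks at 400-fold the top final concentration, diluted in medium with gentamicin, tested at four concentrations for 48 h. Fixed with cold TCA (final 10%) for 60 min at 4 °C, stained with 0.4% SRB, bound dye dissolved in Tris-EDTA, read on an ELISA reader. Extra plates fixed at dosing served as baseline.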

HCT-116 [2] = experiment: Cytotoxicity against human HCT116 cells assessed as cell survival at 2.5 ug/ml after 48 hrs by sulforhodamine B method relative to control; assay type: functional; method in brief: as §1
HCT-116 [3] = experiment: Cytotoxicity against human HCT116 cells assessed as cell survival at 1 ug/ml after 48 hrs by sulforhodamine B method relative to control; assay type: functional; method in brief: as §1
HCT-116 [4] = experiment: Cytotoxicity against human HCT116 cells assessed as cell survival at 10 ug/ml after 48 hrs by sulforhodamine B method relative to control; assay type: functional; method in brief: as §1
Aurora kinase A = target: T1, Aurora kinase A (Homo sapiens, UniProt O14965); experiment: Inhibition of GST-tagged Aurora A kinase expressed in insect cells assessed as inhibition of [33P]gamma-ATP incorporation in substrate after 60 mins by scintillation counting
T1 sequence (O14965 whole entry): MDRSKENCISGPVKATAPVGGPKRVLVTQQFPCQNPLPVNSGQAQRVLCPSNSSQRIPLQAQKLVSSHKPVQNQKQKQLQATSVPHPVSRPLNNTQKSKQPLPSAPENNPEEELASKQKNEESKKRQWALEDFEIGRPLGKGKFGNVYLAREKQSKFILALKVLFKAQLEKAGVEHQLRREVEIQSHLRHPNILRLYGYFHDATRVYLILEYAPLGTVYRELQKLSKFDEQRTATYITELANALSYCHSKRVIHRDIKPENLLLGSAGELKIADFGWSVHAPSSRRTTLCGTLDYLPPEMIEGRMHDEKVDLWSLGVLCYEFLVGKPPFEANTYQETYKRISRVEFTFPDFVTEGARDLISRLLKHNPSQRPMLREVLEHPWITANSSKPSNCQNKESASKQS
Method in brief: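 Reaction: biotinylated CHOCKtide substrate with ATP/[γ-33P]ATP mix, 60 min at room temperature, in 50 mM HEPES pH 7.5, 10 mM MgCl₂, 1 mM DTT, NaVO₃ and 0.2 mg/mL BSA. Stopped with EDTA/ATP plus streptavidin SPA beads; beads floated on 5 M CsCl and counted for phosphate incorporated into substrate.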

HCT-116 [5] = experiment: Cytotoxicity against human HCT116 cells assessed as cell survival at 5 ug/ml after 48 hrs by sulforhodamine B method relative to control; assay type: functional; method in brief: as §1

SMILES	IC50 (HCT-116 [1])	Ratio (HCT-116 [2])	Ratio (HCT-116 [3])	Ratio (HCT-116 [4])	IC50 (Aurora kinase A; read-out: IC50)	Ratio (HCT-116 [5])	IC50 (Aurora kinase A)
Cc1cc2ncc(S(=O)(=O)c3ccccc3)c(-c3ccccc3)n2n1	> 25 µg/mL	0.698	0.774	0.597	101 nM	0.671	–
O=S(=O)(c1ccccc1)c1cnc2cc(-c3ccccc3)nn2c1-c1ccccc1	1.27 µg/mL (≈ 3.09 µM)	0.455	0.683	0.377	51 nM	0.43	–
COc1ccc(-c2cc3ncc(S(=O)(=O)c4ccccc4)c(-c4ccccc4)n3n2)cc1	1.28 µg/mL (≈ 2.9 µM)	0.436	0.516	0.217	25 nM	0.288	–
O=S(=O)(c1ccccc1)c1cnc2cc(-c3ccc(Cl)cc3)nn2c1-c1ccccc1	1.64 µg/mL (≈ 3.68 µM)	0.508	0.56	0.42	120 nM	0.42	–
Cc1nn2c(-c3ccccc3)c(S(=O)(=O)c3ccccc3)cnc2c1Br	2.21 µg/mL (≈ 5.16 µM)	0.373	0.529	0.183	–	0.253	Not Active
O=S(=O)(c1ccccc1)c1cnc2c(Br)c(-c3ccccc3)nn2c1-c1ccccc1	1.34 µg/mL (≈ 2.73 µM)	0.42	0.629	0.24	39 nM	0.271	–
O=S(=O)(c1ccccc1)c1cnc2cc(-c3ccccc3)nn2c1-c1ccc(Cl)cc1	> 25 µg/mL	0.953	0.987	0.797	–	0.894	Not Active
COc1ccc(-c2cc3ncc(S(=O)(=O)c4ccccc4)c(-c4ccc(Cl)cc4)n3n2)cc1	> 25 µg/mL	0.794	0.824	0.744	–	0.778	Not Active
Cc1ccc(-c2c(S(=O)(=O)c3ccccc3)cnc3cc(-c4ccc(Cl)cc4)nn23)cc1	9.3 µg/mL (≈ 20.2 µM)	0.665	1	0.333	–	0.382	Not Active
O=S(=O)(c1ccccc1)c1cnc2nc3ccccc3n2c1-c1ccccc1	> 25 µg/mL	0.885	0.984	0.82	–	0.845	Not Active
O=S(=O)(c1ccccc1)c1cnc2nc3ccccc3n2c1-c1ccc(Cl)cc1	> 25 µg/mL	0.905	0.95	0.79	–	0.889	Not Active
O=S(=O)(c1ccccc1)c1cnc2nc3ccccc3n2c1-c1ccc(Br)cc1	16.3 µg/mL (≈ 35.1 µM)	0.748	1	0.209	–	0.624	Not Active
O=S(=O)(c1ccccc1)c1cnc2ncnn2c1-c1ccccc1	1.97 µg/mL (≈ 5.86 µM)	0.302	0.689	0.256	104 nM	0.294	–
O=S(=O)(c1ccccc1)c1cnc2ncnn2c1-c1ccc(Cl)cc1	2.15 µg/mL (≈ 5.8 µM)	0.377	0.786	0.243	9240 nM	0.316	–
Cc1ccc(-c2c(S(=O)(=O)c3ccccc3)cnc3cc(-c4ccccc4)nn23)cc1	18 µg/mL (≈ 42.3 µM)	0.745	1	0.253	–	0.701	Not Active
Cc1ccc(-c2c(S(=O)(=O)c3ccccc3)cnc3c(Br)c(-c4ccccc4)nn23)cc1	14 µg/mL (≈ 27.8 µM)	0.701	1	0.309	–	0.53	Not Active
Cc1ccc(-c2cc3ncc(S(=O)(=O)c4ccccc4)c(-c4ccc(C)cc4)n3n2)cc1	10.5 µg/mL (≈ 23.9 µM)	0.764	1	0.246	–	0.408	Not Active
COc1cccc2c1C(=O)c1c(O)c3c(c(O)c1C2=O)C[C@@](O)(C(=O)CO)C[C@@H]3O[C@H]1C[C@H](N)[C@H](O)[C@H](C)O1 [DOXORUBICIN]	1.3 µg/mL (≈ 2.39 µM)	0.439	0.523	0.291	40 nM	0.42	–
